Hits are enriched below; roughly 5.3% of the tested compounds scored in any of these assays.
CSC inhib: cancer stem cell viability inhibitors, primary screen, luminescence; AID 2717, 2010; inhibition, % at 7.5 µM; actives 1.1% (n = 300,000); cancer stem cell-like cells viability; in the data active means inhibition above about 75%; inconclusive means no clear call, values can overlap the other calls; tested in HMLE shEcad cells
Beta cell apopt: inhibitors of cytokine-induced beta cell apoptosis, primary screen, luminescence | actives 0.8% (n = 300,000) | protection from apoptosis, % (test concentration not listed) | INS-1E cytokine-induced death, ATP luminescence, 48 h; percent of positive-control rescue, neutral wells zero;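 active means Every replicate reaches about 75%, or at least half do and their mean reaches it too, limit read from the data; inconclusive means At least half of replicates reach the limit but their mean does not; inactive means Under half of replicates reach the limit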;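 further: 0% = cytokine-treated negative control wells and 100% = positive control rescue; higher means more ATP so stronger rescue from cytokine killing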
Calb FLC: C. albicans growth inhibition with fluconazole, primary screen, CaCi-2 strain, Alamar Blue fluorescence; C. albicans CaCi-2 (fluconazole-resistant clinical isolate) + fluconazole, 48 h; growth inhibition, % (concentration not given with the values); actives 0.57% (n = 300,000);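 active means growth inhibition above about 58% in most replicates, limit read from the data, passing the limit was not always enough; inconclusive means exactly half the replicates above a set limit; inactive means most replicates below a set limit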;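 further: all wells also contain fluconazole at 8 µg/ml as a sub-toxic cotreatment; 0% = median of DMSO wells and 100% = median of geldanamycin control wells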
NALP3 yeast inh: NALP3 inflammasome inhibitors in reconstituted yeast, primary screen, luminescence, uHTS | actives 0.39% (n = 330,000) | inhibition, % at 10 µM | Yeast reconstituted NLRP3/ASC/caspase-1, beta-gal luminescence, 24 h;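 active means inhibition of 50% or more; inactive means inhibition below 50%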;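 further: plate controls were induced DMSO wells for no effect and uninduced yeast grown without galactose for full effect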
T cruzi inh: inhibitors of intracellular T. cruzi growth, primary screen, luminescence, NIH3T3 host cells | T. cruzi beta-gal in NIH3T3, 90 h | inhibition, % (concentration not given with the values) | actives 1.4% (n = 300,000) | AID 1885, 2009;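 active means mean inhibition across valid replicates above about 55%, limit read from the data; inconclusive means mean below that limit but half or more replicates reach it; inactive means mean below it, under half of replicates reach it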;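 further: signal also drops with host cell toxicity which is not excluded here; 0% = plate median of DMSO wells and 100% = zero luminescence signal; higher percent means less beta-gal luminescence so fewer parasites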
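System – NIH/3T3 host cells with β-galactosidase reporter T. cruzi · Doses – single 50 nL compound addition per well in DMSO · Reagent – 5000 T. cruzi trypomastigotes/well · Medium – Low-serum DMEM with 2% FBS · Timing – ≥90 h infection period, 3 h prior cell attachment · Evaluation – parasite load inhibition, % · Technique – GalScreen luminescence, 60 min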
Mdm2-MdmX inh: inhibitors of human Mdm2-MdmX association, primary screen, cell-based, luminescence, split luciferase, SaOS-2, uHTS; actives 3% (n = 330,000); SaOS-2 split-luciferase Mdm2/MdmX complementation; AID 485346, 2010; inhibition, % at 8 µM;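 active means inhibition of at least 50% at 8 µM in the primary screen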
* = called active by the depositor; ? = inconclusive; / = no result shown.

SMILES	CSC inhib	Beta cell apopt	Calb FLC	NALP3 yeast inh	T cruzi inh	Mdm2-MdmX inh
O=C(c1ccccc1)C(CN1CCCC1)c1ccccc1 (stereo not given)	49	92*	93*	/	18	/
COC(=O)C1=C(c2ccc(F)cc2F)C[C@@H]2CC[C@H]1N2C(=O)N1CCC(C)CC1	-5	-11	/	21	/	20
COc1ccc([C@@H](O)[C@@H](N)c2ccccc2)cc1	-9	-11	1	0	14	2
O=C(N/N=C/c1c(O)n(CCC2=CCCCC2)c(=S)[nH]c1=O)c1ccccc1	29	-1	98*	4	1	25
Cc1ccc(-n2c(O)c(/C=N/Nc3ccccc3)c(=O)[nH]c2=O)cc1C	71	-7	-4	21	26	24
Cc1cccn2c(=O)c3c(nc12)N1CCc2ccccc2C1C1(C3)C(=O)NC(=O)N(C)C1=O (stereo not given)	-4	4	0	-2	14	7
O=C(CCN1CCCCC1)Nc1ccc(Cl)cc1C(=O)c1ccccc1	-2	-5	-6	21	11	17
COc1cccc(-c2sc3ccccc3c2-c2ccc(OCCN3CCOCC3)cc2)c1	104*	-10	/	21	/	47
Cn1cc(C(=O)OCC(=O)NC2(C#N)CCCC2)c2ccccc21	5	2	/	12	/	13
CC(=O)OC1N=C(c2ccccc2Cl)c2cc(Br)ccc2N(C)C1=O (stereo not given)	-1	-9	4	5	-13	1
Cc1cccc(OCC(=O)N2CCN(Cc3cccnc3)CC2)c1	-15	-1	-2	2	0	-1
CCCCCCn1c(O)c(C=NC2CCCCC2N)c(=O)[nH]c1=O (stereo not given)	83*	-5	14	-19	-7	-15
CCOC(=O)C(=CNc1ccc(C(O)(C(=O)OCC)C(F)(F)F)cc1C)C(=O)OCC (stereo not given)	11	97*	2	6	17	-2
CCCCCCC(C)(C)c1ccc([C@@H]2C[C@H](O)CC[C@H]2CCCO)c(O)c1	103*	6	/	20	/	20
CCN1CCN(CC(c2ccccc2)c2ccccc2)CC1	4	-1	-19	14	8	8
O=P(Oc1ccccc1)(Oc1ccccc1)N1CCN(c2ccc(F)cc2)CC1	2	78*	-2	29	40	30
COc1ccccc1CCNC1CCC(C(C)(C)C)CC1 (stereo not given)	32	10	7	17	59*	3
Fc1cccc(CCNCc2ccccn2)c1	-8	1	1	-2	-9	16
Cc1ccc(N2C(=O)NC(=O)/C(=C\C=C\c3ccco3)C2=O)cc1C	53	97*	-5	/	-8	/
Cc1ccc(N2C(=O)NC(=O)/C(=C\C=C\c3ccco3)C2=O)cc1	79*	40	-6	4	-23	1
COc1ccc(N/N=C/c2c(O)n(-c3ccc(C)c(C)c3)c(=O)[nH]c2=O)cc1	117*	-7	0	39	21	-7
C/C(=N\Nc1ccccc1)c1c(O)[nH]c(=O)[nH]c1=O	82*	/	-21	20	32	18
COc1cccc(CNCCc2cccc(F)c2)c1OC	-9	-3	-19	14	59*	9
O=c1c2ccccc2nc(/C=C/c2ccccc2F)n1-c1ccccc1O	98*	14	1	11	-7	49
O=C(CN1CCCC1)Nc1ccc(Cl)cc1C(=O)c1ccccc1	85*	17	6	15	16	8
SMILES	CSC inhib	Beta cell apopt	Calb FLC	NALP3 yeast inh	T cruzi inh	Mdm2-MdmX inh
CN1CCN(C(=O)COc2ccc(S(=O)(=O)Nc3ccc(F)cc3)cc2)CC1	36	-8	/	12	66*	-12
C/C(=N\Nc1ccccc1)c1c(O)n(Cc2ccccc2)c(=O)[nH]c1=O	110*	3	19	11	-2	10
C=CCN(CC=C)Cc1c[nH]c2ccccc12	-13	107*	-9	-12	-32	12
CCN1CCN(C(=O)COc2ccc(S(=O)(=O)NC(C)C)cc2)CC1	-6	-3	?	20	-3	22
CN1C(=O)c2ccccc2NC(=O)C1Cc1ccccc1 (stereo not given)	-9	/	-3	-3	-4	1
CC(C)=CCc1c(O)cc2c(c1O)C(=O)CC(c1ccc(O)cc1)O2 (stereo not given)	99*	/	3	5	-10	29
COc1ccccc1CN1CCCC(C(=O)c2ccccc2SC)C1 (stereo not given)	-9	1	-9	8	60*	17
COc1cc(CN2CCN(c3cc(C)ccc3C)CC2)ccc1O	-5	108*	-20	-55	-7	31
O=C(O)C1Cc2ccccc2N2CCCC12 (stereo not given)	1	-1	-1	17	-10	-18
CCOc1cc2c(cc1OCC)-n1cccc1C(c1c(O)cccc1OC)NC2 (stereo not given)	-9	-12	-17	5	13	21
CCOc1ccccc1C1SCC(=O)Nc2c1c(=O)[nH]n2C(CC)CC (stereo not given)	-7	4	16	18	2	3
COC(=O)C1=C(c2cc3ccccc3o2)C[C@@H]2CC[C@H]1N2C(=O)N1CCOCC1	49	2	-6	7	-14	45
Cn1c(O)c(C2=NN(C(=O)CCl)C(c3ccccc3)C2)c(=O)n(C)c1=O (stereo not given)	6	-1	3	19	5	24
CC1(C)CC(N(CCc2ccccc2)Cc2ccccc2)CCO1 (stereo not given)	1	-1	-4	-16	8	18
CC[C@@H]1C(=O)OC[C@@H]1Cc1cncn1C	-17	-5	/	/	/	/
CCN1CCN(c2cn[nH]c(=O)c2Cl)CC1	-11	-9	10	13	-5	4
N[C@@H]1CCCC[C@H]1N.O=C(O)C(=O)O.[Pt]	12	87*	-12	25	-16	0
COc1ccc(OC)c(N2C(=O)NC(=O)/C(=C/c3ccc([N+](=O)[O-])s3)C2=O)c1	-2	-2	-6	11	65*	16
O=[N+]([O-])c1ccc(C2[C@H]3C(c4ccccc4)=NC4(CCCC4)N23)cc1 (stereo not given in full)	-13	2	99*	24	12	13

Screening results: PubChem, several laboratories
